Columns and labels:
[1] = test system: K^+ current of rat sympathetic neurons; conditions: cited from earlier work
hEag1 channels [2] = molecular target: T1, hEag1 channels (Homo sapiens, UniProt O95259); test: Outside-out patch recordings of hEag1 currents; format: cell-based
T1 sequence (O95259 1-989): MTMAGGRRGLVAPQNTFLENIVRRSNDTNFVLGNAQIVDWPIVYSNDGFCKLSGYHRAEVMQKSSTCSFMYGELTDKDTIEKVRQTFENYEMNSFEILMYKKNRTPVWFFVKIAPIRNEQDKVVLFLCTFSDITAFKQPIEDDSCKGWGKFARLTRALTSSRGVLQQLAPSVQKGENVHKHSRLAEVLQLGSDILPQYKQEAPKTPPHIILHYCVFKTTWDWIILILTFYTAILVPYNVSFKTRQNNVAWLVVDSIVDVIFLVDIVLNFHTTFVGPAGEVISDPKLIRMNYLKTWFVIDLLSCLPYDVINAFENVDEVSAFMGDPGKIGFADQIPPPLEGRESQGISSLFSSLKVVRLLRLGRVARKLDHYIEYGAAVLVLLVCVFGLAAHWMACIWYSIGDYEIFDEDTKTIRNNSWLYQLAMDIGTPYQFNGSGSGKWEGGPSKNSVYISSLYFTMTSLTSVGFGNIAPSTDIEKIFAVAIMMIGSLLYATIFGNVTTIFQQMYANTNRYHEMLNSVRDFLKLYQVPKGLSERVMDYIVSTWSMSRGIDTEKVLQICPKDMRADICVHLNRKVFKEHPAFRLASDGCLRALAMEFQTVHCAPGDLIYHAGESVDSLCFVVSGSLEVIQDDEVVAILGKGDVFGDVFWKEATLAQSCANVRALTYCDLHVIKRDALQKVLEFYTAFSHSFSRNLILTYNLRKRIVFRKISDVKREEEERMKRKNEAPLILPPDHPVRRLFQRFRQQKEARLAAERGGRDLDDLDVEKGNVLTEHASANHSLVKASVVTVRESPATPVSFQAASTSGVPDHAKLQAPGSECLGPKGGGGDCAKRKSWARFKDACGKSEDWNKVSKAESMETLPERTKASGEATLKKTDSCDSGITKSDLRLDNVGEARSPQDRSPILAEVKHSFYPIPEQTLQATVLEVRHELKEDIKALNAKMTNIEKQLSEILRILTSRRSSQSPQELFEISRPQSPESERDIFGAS
Summary of the method: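 Outside-out patches from hEag1-expressing cells at room temperature. Successive 6-s recordings at 80 mV; drug applied to the extracellular face for 2.5 s, then removed. Currents were divided point-wise by control traces, and the time course was fitted with a single exponential to give the block or equilibration time constant and the steady-state fraction blocked.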

hEag1 channels [3] = molecular target: T1, hEag1 channels; test: Whole-cell patch-clamp of hEag1 currents in stably transfected HEK-293 cells; format: cell-based
hEag1 channels [4] = molecular target: T1, hEag1 channels; test: Inside-out patch recordings of hEag1 currents; format: cell-based
Summary of the method: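 Inside-out patches from hEag1-expressing cells at room temperature. Pipette: 145 NaCl, 5 KCl, 3 CaCl2, 1 MgCl2, 10 HEPES/NaOH pH 7.4. Successive 6-s pulses at 80 mV with drug applied for 2.5 s. Current ratios to preapplication traces were fitted with a single exponential to give the block time constant.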

hEag1 channels [5] = molecular target: T1, hEag1 channels; test: Cell-attached patch recordings of hEag1 currents, drug in bath; format: cell-based; conditions: 140 mM external K+, 60 mV
Summary of the method: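 hEag1-expressing cells grown 24–72 h on poly-L-lysine-coated coverslips; cell-attached patches at room temperature. Bath held 140 mM K+; pipette held control external solution (160 NaCl, 2.5 KCl, 2 CaCl2, 1 MgCl2, 10 HEPES, pH 7.4) without glucose. 1-s steps to 60 mV from −70 mV were recorded before, during and after washout of bath-applied drug.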

[6] = Ionization: pKa and calculated protonated fractions; format: physicochemical
Summary of the method: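 Fractions of unprotonated, monoprotonated and diprotonated test compound were calculated from its two pKa values at pH 6.4, 7.4 and 8.4. The diprotonated percentage was 100 × [H+]2 divided by the summed-species denominator. Protonated fractions in the pH 7.4 recording solution were predicted the same way.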

melanoma cells = conditions: ref Gavrilova-Ruch et al., 2002; cited from earlier work
[7] = 10 μM imipramine or 1 μM astemizole
[8] = 200 μM internal TEA, 80 mV, 10 μM imipramine or 1 μM astemizole
[9] = control, 80 mV, 10 μM imipramine or 1 μM astemizole

C[N+](C)(C)CCC=C1c2ccccc2CCc2ccccc21 [N-methyl-amitriptyline]
effect on whole-cell K+ current when included in the patch pipette ([1]; 50 μM in pipette, ref Wooltorton and Mathie (1995)): does not inhibit

C[N+](C)(C)CCCN1c2ccccc2CCc2ccccc21.[I-] [N-methyl-imipramine, N-methyl-imipramine iodide]
effect on current, applied to the extracellular side in outside-out patches (hEag1 channels [2]; 5 μM, external and internal pH 7.4): virtually no effect

CC[N+](CC)(CC)CC [TEA]
hEag1 current blocked (hEag1 channels [3]; 80 mV, 200 μM in the internal solution (unpublished data)): ~50% | hEag1 current blocked (hEag1 channels [3]; 80 mV, 7 mM in the external solution (unpublished data)): ~50%

CN(C)CCC=C1c2ccccc2CCc2ccccc21 [amitriptyline]
current blocked ([1]; 50 μM, ref Wooltorton and Mathie, 1995): ~90%

CN(C)CCCN1c2ccccc2CCc2ccccc21 [imipramine]
voltage dependence of block (hEag1 channels [3]): strongly voltage dependent | k of exponential fit to τclose(V) (tail current deactivation) (hEag1 channels [3]; [7]): −0.039 | τ(0) of exponential fit to τclose(V) (tail current deactivation) (hEag1 channels [3]; [7]): 65.13 ms | effect on whole-cell current when added to the intracellular solution (hEag1 channels [3]; 100 μM in intracellular pH 6.4 solution (unpublished data)): no evident reduction | reduction of potency in the presence of internal TEA (hEag1 channels [3]; 200 μM internal TEA): ~50% | current blocked (hEag1 channels [3]; [8]): 39 ± 3% | τblock (hEag1 channels [3]; [8]): 86 ± 5 ms | effect of external TEA on the block (hEag1 channels [3]; 7 mM external TEA): did not affect | current blocked (hEag1 channels [3]; [9]): 77 ± 2% | τblock (hEag1 channels [3]; [9]): 35 ± 4 ms | slope of logIC50 versus difference between pHext and pHint (hEag1 channels [3]; linear fit): −0.86 | slope of linear fit of τblock^−1 versus concentration (hEag1 channels [3]; nonsaturating concentrations, 80 mV): 2.5 s^−1μM^−1 | slope of linear fit of τblock^−1 versus concentration (hEag1 channels [3]; pHext 7.4, pHint 6.4): 12.6 s^−1μM^−1 | time constant of block washout (hEag1 channels [3]; pHext 7.4, pHint 6.4): 46 ± 8 s | slope of linear fit of τblock^−1 versus concentration (hEag1 channels [3]; pHext 7.4, pHint 7.4): 3.4 s^−1μM^−1 | time constant of block washout (hEag1 channels [3]; pHext 7.4, pHint 7.4): 19 ± 6 s | slope of linear fit of τblock^−1 versus concentration (hEag1 channels [3]; pHext 7.4, pHint 8.4): 0.9 s^−1μM^−1 | time constant of block washout (hEag1 channels [3]; pHext 7.4, pHint 8.4): 6 ± 1 s | Hill coefficient of fit to τblock versus concentration (hEag1 channels [3]; whole-cell, 80 mV): 1.27 | time constant of current decay (τblock) at the IC50 concentration (hEag1 channels [3]; whole-cell, 80 mV): ~50 ms | τblock, maximum of Hill fit (hEag1 channels [3]; whole-cell, 80 mV): 86.7 ms | τblock, minimum of Hill fit (hEag1 channels [3]; whole-cell, 80 mV): 11.6 ms | fraction of the membrane electric field sensed at the binding site (hEag1 channels [3]; z = 1, fit of IC50 versus test potential): 39% | effect on current, direct application to inside-out patches (hEag1 channels [4]; 25 μM, bath pH 6.0, 80 mV): complete current suppression | time constant of block in inside-out patches (hEag1 channels [4]; bath pH 6.0, pipette pH 7.4, 80 mV): 155 ms | reversal of block on 2-s washout during the depolarization (hEag1 channels [4]; inside-out patches): fully reversed | time constant of block (equilibration of neutral drug) in outside-out patches (hEag1 channels [2]; bath pH 6.0, pipette pH 7.4): 182 ms | inhibition at 25 µM (hEag1 channels [2]; read-out: current inhibition in outside-out patches): ~30% | block of channels in cell-attached patches by bath application (hEag1 channels [5]): blocked | protonated fraction ([6]; pH 6.0): 99.97% | predicted protonated fraction ([6]; pH 7.4 recording solution): 99% | effect on proliferation rate (melanoma cells): significant reduction

Source: publication PMC2233905 (The Journal of General Physiology, 2004)
